Data set [1] in a line: Chemical stability of the compound in presence of snake venom phosphodiesterase after 30 mins by RP-HPLC analysis. It is filed as physicochemical. Particulars: 0.5 h. The gist of the method: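 Each oligoribonucleotide (0.8 nmol) incubated with snake venom phosphodiesterase, a 3'-exonuclease (0.01 U), in 200 mM Tris–HCl pH 8.0 with 100 mM MgCl₂ at 37 °C for 5 and 30 min; mixtures analysed by RP-HPLC, remaining full-length RNA expressed as fraction of total RNA from chromatogram peak areas.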

In data set [2] the target is T1, Hepatocyte nuclear factor 4-alpha (Homo sapiens) (UniProt P41235).
T1 sequence (whole entry): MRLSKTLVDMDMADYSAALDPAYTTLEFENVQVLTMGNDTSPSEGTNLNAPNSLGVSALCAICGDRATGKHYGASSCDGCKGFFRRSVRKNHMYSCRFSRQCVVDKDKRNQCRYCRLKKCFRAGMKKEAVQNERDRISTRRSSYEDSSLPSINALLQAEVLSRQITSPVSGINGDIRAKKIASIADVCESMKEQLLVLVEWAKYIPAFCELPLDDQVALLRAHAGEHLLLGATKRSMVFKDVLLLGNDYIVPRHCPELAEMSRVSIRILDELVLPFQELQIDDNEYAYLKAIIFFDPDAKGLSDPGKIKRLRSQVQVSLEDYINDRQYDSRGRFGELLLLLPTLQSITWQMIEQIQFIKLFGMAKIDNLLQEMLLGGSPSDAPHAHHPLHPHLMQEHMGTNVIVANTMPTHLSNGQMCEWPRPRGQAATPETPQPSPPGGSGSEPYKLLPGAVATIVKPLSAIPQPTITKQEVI
Put plainly: Inhibition of HNF4alpha mRNA expression in human HepG2 cells after 24 hrs by RT-PCR analysis. It is filed as cell-based. The following applies: in the assay text read “after 48 hrs” for “after 24 hrs”. Summed up: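 HepG2 cells were grown in DMEM with 5% FBS at 37 °C and transfected with siRNA using a transfection reagent. After 24 h at 37 °C, the medium was changed to DMEM with 10% FBS and cells were incubated a further 24 h. Total RNA was reverse-transcribed for real-time PCR (40 cycles). HNF4α mRNA was normalized to GAPDH by ΔΔCt and expressed relative to nonsense control siRNA, using the mean Ct of duplicate PCRs from independent cells.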

Data set [3] has as its target T1, Hepatocyte nuclear factor 4-alpha (Homo sapiens). Put plainly: Inhibition of HNF4alpha mRNA expression in human HepG2 cells after 24 hrs by real-time RT-PCR.

Activity calls are given as the source filed them. No cut-off for these calls is given here.

`NCCN(CCN)CCNC(=O)Cc1cn([C@H]2C[C@H](OP(=O)(O)OC[C@H]3O[C@@H](n4cc(CC(=O)NCCN(CCN)CCN)c(=O)[nH]c4=O)C[C@@H]3O)[C@@H](COP(=O)(O)O[C@@H]3[C@H](O)[C@@H](COP(=O)(O)O[C@H]4[C@@H](O)[C@H](n5cnc6c(N)ncnc65)O[C@@H]4COP(=O)(O)O[C@H]4[C@@H](O)[C@H](n5ccc(N)nc5=O)O[C@@H]4COP(=O)(O)O[C@H]4[C@@H](O)[C@H](n5cnc6c(N)ncnc65)O[C@@H]4COP(=O)(O)O[C@@H]4[C@H](O)[C@@H](COP(=O)(O)O[C@@H]5[C@H](O)[C@@H](COP(=O)(O)O[C@H]6[C@@H](O)[C@H](n7ccc(=O)[nH]c7=O)O[C@@H]6COP(=O)(O)O[C@@H]6[C@H](O)[C@@H](COP(=O)(O)O[C@@H]7[C@H](O)[C@@H](COP(=O)(O)O[C@H]8[C@@H](O)[C@H](n9ccc(=O)[nH]c9=O)O[C@@H]8COP(=O)(O)O[C@@H]8[C@H](O)[C@@H](COP(=O)(O)O[C@H]9[C@@H](O)[C@H](n%10ccc(N)nc%10=O)O[C@@H]9COP(=O)(O)O[C@@H]9[C@H](O)[C@@H](COP(=O)(O)O[C@H]%10[C@@H](O)[C@H](n%11ccc(=O)[nH]c%11=O)O[C@@H]%10COP(=O)(O)O[C@@H]%10[C@H](O)[C@@H](COP(=O)(O)O[C@H]%11[C@@H](O)[C@H](n%12cnc%13c(N)ncnc%13%12)O[C@@H]%11COP(=O)(O)O[C@H]%11[C@@H](O)[C@H](n%12ccc(N)nc%12=O)O[C@@H]%11COP(=O)(O)O[C@@H]%11[C@H](O)[C@@H](COP(=O)(O)O[C@H]%12[C@@H](O)[C@H](n%13cnc%14c(=O)[nH]c(N)nc%14%13)O[C@@H]%12COP(=O)(O)O)O[C@H]%11n%11cnc%12c(=O)[nH]c(N)nc%12%11)O[C@H]%10n%10cnc%11c(=O)[nH]c(N)nc%11%10)O[C@H]9n9cnc%10c(=O)[nH]c(N)nc%109)O[C@H]8n8cnc9c(=O)[nH]c(N)nc98)O[C@H]7n7cnc8c(=O)[nH]c(N)nc87)O[C@H]6n6cnc7c(=O)[nH]c(N)nc76)O[C@H]5n5cnc6c(=O)[nH]c(N)nc65)O[C@H]4n4cnc5c(=O)[nH]c(N)nc54)O[C@H]3n3cnc4c(N)ncnc43)O2)c(=O)[nH]c1=O`: in data set [1], the Stability result is “Stable”. The result in data set [2] and in data set [3] was Active.
Consider `NCCN(CCN)CCNC(=O)Cc1cn([C@H]2C[C@H](OP(=O)(O)OC[C@H]3O[C@@H](n4cc(CC(=O)NCCN(CCN)CCN)c(=O)[nH]c4=O)C[C@@H]3O)[C@@H](COP(=O)(O)O[C@H]3[C@@H](O)[C@H](n4ccc(N)nc4=O)O[C@@H]3COP(=O)(O)O[C@H]3[C@@H](O)[C@H](n4ccc(N)nc4=O)O[C@@H]3COP(=O)(O)O[C@@H]3[C@H](O)[C@@H](COP(=O)(O)O[C@H]4[C@@H](O)[C@H](n5ccc(=O)[nH]c5=O)O[C@@H]4COP(=O)(O)O[C@H]4[C@@H](O)[C@H](n5ccc(N)nc5=O)O[C@@H]4COP(=O)(O)O[C@H]4[C@@H](O)[C@H](n5cnc6c(N)ncnc65)O[C@@H]4COP(=O)(O)O[C@H]4[C@@H](O)[C@H](n5ccc(N)nc5=O)O[C@@H]4COP(=O)(O)O[C@@H]4[C@H](O)[C@@H](COP(=O)(O)O[C@H]5[C@@H](O)[C@H](n6ccc(N)nc6=O)O[C@@H]5COP(=O)(O)O[C@H]5[C@@H](O)[C@H](n6cnc7c(N)ncnc76)O[C@@H]5COP(=O)(O)O[C@H]5[C@@H](O)[C@H](n6ccc(N)nc6=O)O[C@@H]5COP(=O)(O)O[C@H]5[C@@H](O)[C@H](n6ccc(N)nc6=O)O[C@@H]5COP(=O)(O)O[C@H]5[C@@H](O)[C@H](n6cnc7c(N)ncnc76)O[C@@H]5COP(=O)(O)O[C@H]5[C@@H](O)[C@H](n6ccc(N)nc6=O)O[C@@H]5COP(=O)(O)O[C@H]5[C@@H](O)[C@H](n6ccc(N)nc6=O)O[C@@H]5COP(=O)(O)O[C@H]5[C@@H](O)[C@H](n6ccc(=O)[nH]c6=O)O[C@@H]5COP(=O)(O)O[C@@H]5[C@H](O)[C@@H](COP(=O)(O)O[C@H]6[C@@H](O)[C@H](n7ccc(=O)[nH]c7=O)O[C@@H]6COP(=O)(O)O[C@H]6[C@@H](O)[C@H](n7ccc(=O)[nH]c7=O)O[C@@H]6COP(=O)(O)O)O[C@H]5n5cnc6c(=O)[nH]c(N)nc65)O[C@H]4n4cnc5c(=O)[nH]c(N)nc54)O[C@H]3n3cnc4c(=O)[nH]c(N)nc43)O2)c(=O)[nH]c1=O`, for which the result in data set [2] and in data set [3] was Active.
Turning to `Cc1cn([C@H]2C[C@H](OP(=O)(O)OC[C@H]3O[C@@H](n4cc(C)c(=O)[nH]c4=O)C[C@@H]3O)[C@@H](COP(=O)(O)O[C@H]3[C@@H](O)[C@H](n4ccc(N)nc4=O)O[C@@H]3COP(=O)(O)O[C@H]3[C@@H](O)[C@H](n4ccc(N)nc4=O)O[C@@H]3COP(=O)(O)O[C@@H]3[C@H](O)[C@@H](COP(=O)(O)O[C@H]4[C@@H](O)[C@H](n5ccc(=O)[nH]c5=O)O[C@@H]4COP(=O)(O)O[C@H]4[C@@H](O)[C@H](n5ccc(N)nc5=O)O[C@@H]4COP(=O)(O)O[C@H]4[C@@H](O)[C@H](n5cnc6c(N)ncnc65)O[C@@H]4COP(=O)(O)O[C@H]4[C@@H](O)[C@H](n5ccc(N)nc5=O)O[C@@H]4COP(=O)(O)O[C@@H]4[C@H](O)[C@@H](COP(=O)(O)O[C@H]5[C@@H](O)[C@H](n6ccc(N)nc6=O)O[C@@H]5COP(=O)(O)O[C@H]5[C@@H](O)[C@H](n6cnc7c(N)ncnc76)O[C@@H]5COP(=O)(O)O[C@H]5[C@@H](O)[C@H](n6ccc(N)nc6=O)O[C@@H]5COP(=O)(O)O[C@H]5[C@@H](O)[C@H](n6ccc(N)nc6=O)O[C@@H]5COP(=O)(O)O[C@H]5[C@@H](O)[C@H](n6cnc7c(N)ncnc76)O[C@@H]5COP(=O)(O)O[C@H]5[C@@H](O)[C@H](n6ccc(N)nc6=O)O[C@@H]5COP(=O)(O)O[C@H]5[C@@H](O)[C@H](n6ccc(N)nc6=O)O[C@@H]5COP(=O)(O)O[C@H]5[C@@H](O)[C@H](n6ccc(=O)[nH]c6=O)O[C@@H]5COP(=O)(O)O[C@@H]5[C@H](O)[C@@H](COP(=O)(O)O[C@H]6[C@@H](O)[C@H](n7ccc(=O)[nH]c7=O)O[C@@H]6COP(=O)(O)O[C@H]6[C@@H](O)[C@H](n7ccc(=O)[nH]c7=O)O[C@@H]6COP(=O)(O)O)O[C@H]5n5cnc6c(=O)[nH]c(N)nc65)O[C@H]4n4cnc5c(=O)[nH]c(N)nc54)O[C@H]3n3cnc4c(=O)[nH]c(N)nc43)O2)c(=O)[nH]c1=O`, the outcome in data set [2] and in data set [3] was Active.

The values above are taken from ChEMBL document CHEMBL1641468, “Synthesis of modified siRNA bearing C-5 polyamine-substituted pyrimidine nucleoside in their 3'-overhang regions and its RNAi activity” (Bioorg Med Chem Lett, 2011).
